Test results reported in ChEMBL document CHEMBL3856188, “Usnic Acid Derivatives with Cytotoxic and Antifungal Activities from the Lichen Usnea longissima” (J Nat Prod, 2016).
In brackets after ≈: the same amount, converted by molar mass.

Key:
Trichophyton rubrum = experiment: Antimicrobial activity against Trichophyton rubrum after 4 days by microdilution method; format: functional; conditions: 96 h
[1] = Cytotoxicity against human HepG2 cells assessed as cell growth inhibition after 48 hrs by MTT assay; format: functional, cell-based; conditions: HepG2, 48 h
Summary of the method: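 HepG2 cells seeded at 3 × 10^3 cells/well in DMEM with 10% FBS and grown 24 h, then exposed to compound for 48 h. MTT (5 mg/mL in PBS) added for 3 h, supernatant removed, formazan dissolved in DMSO with 10 min shaking, and OD read at 490 nm. Methotrexate served as positive control. Values given as IC50.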

Compound	MIC50 (Trichophyton rubrum) [µM]	IC50 [1] [µM]
COC(=O)CCCN/C(C)=C1\C(=O)C=C2Oc3c(C(C)=O)c(O)c(C)c(O)c3[C@@]2(C)C1=O	> 200	–
CCO[C@@]12CC(=O)/C(=C(/C)N)C(=O)[C@]1(C)c1c(O)c(C(C)=O)c(O)c(C)c1O2	> 200	–
CCOC(=O)CCCN/C(C)=C1\C(=O)C=C2Oc3c(C(C)=O)c(O)c(C)c(O)c3[C@@]2(C)C1=O	> 200	–
CCO[C@@]12CC(=O)/C(=C(/C)N)C(=O)[C@]1(C)c1c(O)c(C)c(O)c(C(C)=O)c1O2	> 200	50.2
CCO[C@@]12CC(O)=C(C(C)=O)C(=O)[C@]1(C)c1c(O)c(C)c(O)c(C(C)=O)c1O2	41 (≈ 16 µg/mL)	–
CN(Cc1cnc2nc(N)nc(N)c2n1)c1ccc(C(=O)N[C@@H](CCC(=O)O)C(=O)O)cc1 [METHOTREXATE]	–	15.8

Continued, in another order:

MIC50 (Trichophyton rubrum) [µM]	Compound	IC50 [1] [µM]
> 200	CCOC(=O)CCCN/C(C)=C1\C(=O)C[C@@]2(OCC)Oc3c(C(C)=O)c(O)c(C)c(O)c3[C@@]2(C)C1=O	–
41 (≈ 16 µg/mL)	CCO[C@@]12CC(O)=C(C(C)=O)C(=O)[C@]1(C)c1c(O)c(C(C)=O)c(O)c(C)c1O2	53.3
> 200	CC(=O)C1=C(O)C=C2Oc3c(C(C)=O)c(O)c(C)c(O)c3[C@@]2(C)C1=O [(+)-USNIC ACID]	–
